Activity calls are given as the source filed them. No cut-off for these calls is given here.
How the values were obtained:
[1] = tested on: HT-29; assay: Cytotoxicity against human HT-29 cells assessed as growth inhibition after 48 hrs by WST-1 assay; format: functional, cell-based; details: HT-29, 48 h
Outline: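 HT-29 human colon cancer cells kept in RPMI 1640 with 10% FBS, penicillin, streptomycin and 2 mmol/L L-glutamine. Seeded at 0.4*10⁴/well, left overnight, then medium replaced with fresh medium holding the test concentrations for 48 h. WST-1 added, 4 h at 37 °C, formazan read at 450 nm. IC₅₀ taken relative to untreated controls; mean ± SD of three separate experiments.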

[2] = tested on: HT-29; assay: Inhibition of cell surface expression of CD133 in human HT-29 cells at 10 uM by flow cytometric analysis relative to control; format: functional
Outline: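 HT-29 cells exposed to compound at 10 µM, then harvested, washed and stained with APC-conjugated anti-CD133 monoclonal antibody. Analysed by flow cytometry (BD LSR II), with debris and cell clusters excluded by forward- and side-scatter gating. Reported as % inhibition of […] relative to untreated cells; mean ± SD of three separate experiments.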

SMILES | IC50 [1] [µM] | inhibition [2] | inhibition at 10 µM [2] [%]
O=C(CSc1nc2ccccc2[nH]1)c1ccc(O)cc1 | 19.2 | inactive | 
COc1ccccc1C(=O)CSc1nc2ccccc2[nH]1 | 36.1 |  | 34.9
O=C(CSc1nc2ccccc2[nH]1)c1cccs1 | 23.9 |  | 55.6
O=C(CSc1nc2ccccc2[nH]1)c1ccccc1 | 38.5 | inactive | 
O=C(CSc1nc2ccccc2[nH]1)c1ccco1 | 24.6 |  | 56.8
CCOc1ccc(C(=O)CSc2nc3ccccc3[nH]2)cc1 | > 100 |  | 55.1
O=C(CSc1nc2ccccc2[nH]1)c1ccc2c(c1)OCO2 | 36.8 |  | 51.2
COc1ccc(C(=O)CSc2nc3ccccc3[nH]2)cc1 | 25.2 |  | 52.5
O=C(CSc1nc2ccccc2[nH]1)c1ccc([N+](=O)[O-])cc1 | 57 | inactive | 
COc1ccc(C(=O)CSc2nc3ccccc3[nH]2)cc1O | 33 |  | 49.7
O=C(CSc1nc2ccccc2[nH]1)c1ccc(Br)cc1 | 43 | inactive | 
COc1ccc(C(=O)CSc2nc3ccccc3[nH]2)cc1OC | 19.1 |  | 52.6
COc1ccc(C(=O)CSc2nc3ccccc3[nH]2)c(OC)c1OC | 18.8 |  | 50.1
O=C(CSc1nc2ccccc2[nH]1)c1ccc(F)cc1 | 78.7 | inactive | 
Cc1ccc(C(=O)CSc2nc3ccccc3[nH]2)cc1 | 34.5 |  | 40
O=c1[nH]cc(F)c(=O)[nH]1 [FLUOROURACIL] | 15.8 |  | 

Source: ChEMBL document CHEMBL3632599, “2-((Benzimidazol-2-yl)thio)-1-arylethan-1-ones: Synthesis, crystal study and cancer stem cells CD133 targeting potential” (Eur J Med Chem, 2015)
